# Reference: ChEMBL document CHEMBL1128731, “Furanfurin and thiophenfurin: two novel tiazofurin analogues. Synthesis, structure, antitumor activity, and interactions with inosine monophosphate dehydrogenase” (J Med Chem, 1995)
# What was measured:
# [1] = tested on: K562; experiment: Compound was tested for its effect on IMPDH activity against K562 cells at 50 uM concentration; format: functional, Homo sapiens
# How it was run: (§1)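 Log-phase K562 cells (1×10^6/mL) were exposed to saline or agent for 2 h at 37 °C, washed and lysed (Tris-HCl pH 7.4, NaCl, MgCl2, 0.5% NP-40, aprotinin). The cleared supernatant was incubated 30 min at 37 °C with 286 μM [2,8-3H]IMP and 1 mM NAD. Tritium release was counted by scintillation. Activity is nmol XMP/h/mg protein, also given as % of control.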
# [2] = IC90 ratio against bone marrow samples to HL-60; format: functional
# How it was run: (§2)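 Antiproliferative assay scoring [125I]-5-iodo-2'-deoxyuridine incorporation into DNA after 72 h drug–cell contact. Run on normal human bone marrow from five donors and in three assays on HL-60. Ratio is antilog(mean log IC50 or IC90) on bone marrow over the same on HL-60. Range limits are antilog(mean log IC50 ± 2SD).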
# [3] = tested on: K562; experiment: compound was tested for its effect on IMPDH activity against K562 cells at 50 uM concentration; format: functional, Homo sapiens
# How it was run: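 K562 cells (1×10^6/mL, log phase) exposed 2 h at 37 °C to 10, 50 or 100 μM drug, or to saline. Cells washed and lysed in Tris-HCl pH 7.4/NaCl/MgCl2/NP-40/aprotinin, and the 13000g supernatant used as enzyme. Enzyme incubated 30 min at 37 °C with 286 μM [2,8-3H]IMP and 1 mM NAD. Tritium release counted; activity in nmol XMP/h/mg protein, as % of saline control.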
# [4] = tested on: K562; experiment: Formation of NAD analogue by compound at 100 uM concentration against human myelogenous leukemia K562; format: functional
# How it was run: (§3)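 K562 cells (1×10^7/10 mL) were labeled with 185 nM [2,8-3H]adenosine for 1 h at 37 °C, then given saline or analogue for 2 h. Cells were pelleted, washed with PBS and extracted in cold 10% trichloroacetic acid. Extracts were neutralized with 0.5 M tri-n-octylamine in freon and run on SAX HPLC with ammonium phosphate buffer. Results are pmol NAD analogue per 10^9 cells.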
# [5] = tested on: K562; experiment: Compound was tested for its effect on IMP ribonucleotide levels of K562 cell at 50 uM concentration; format: functional, Homo sapiens
# How it was run: (§4)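 K562 cells (1×10^7) were treated with saline or agent for 2 h at 37 °C, harvested by centrifugation and washed with cold saline. They were extracted with cold 10% trichloroacetic acid, neutralized with 0.5 M tri-n-octylamine in freon, and analyzed by HPLC. Levels are in nmol/g and expressed as % of saline control. Significance was set at p < 0.05.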
# [6] = tested on: K562; experiment: Compound was tested for its effect on NAD ribonucleotide levels of K562 cell at 100 uM concentration; format: functional, Homo sapiens; how it was run: as §4
# [7] = tested on: K562; experiment: Compound was tested for its effect on IMP ribonucleotide levels of K562 cell at 10 uM concentration; format: functional, Homo sapiens; how it was run: as §4
# [8] = tested on: K562; experiment: Compound was tested for its effect on CTP ribonucleotide levels of K562 cell at 10 uM concentration; format: functional, Homo sapiens; how it was run: as §4
# [9] = tested on: K562; experiment: Formation of NAD analogue by compound at 50 uM concentration against human myelogenous leukemia K562; format: functional; how it was run: as §3
# [10] = tested on: K562; experiment: Compound was tested for its effect on GMP ribonucleotide levels of K562 cell at 10 uM concentration; format: functional, Homo sapiens; how it was run: as §4
# [11] = tested on: K562; experiment: Compound was tested for its effect on GMP ribonucleotide levels of K562 cell at 100 uM concentration; format: functional, Homo sapiens; how it was run: as §4
# [12] = tested on: K562; experiment: Compound was tested for its effect on ADP ribonucleotide levels of K562 cell at 10 uM concentration; format: functional, Homo sapiens; how it was run: as §4
# [13] = organism: Homo sapiens; experiment: Inhibitory concentration range against human bone marrow; format: functional; how it was run: as §2
# [14] = tested on: K562; experiment: Compound was tested for its effect on UTP ribonucleotide levels of K562 cell at 100 uM concentration; format: functional, Homo sapiens; how it was run: as §4
# [15] = tested on: K562; experiment: Compound was tested for its effect on ATP ribonucleotide levels of K562 cell at 100 uM concentration; format: functional, Homo sapiens; how it was run: as §4
# [16] = tested on: K562; experiment: Compound was tested for its effect on GTP ribonucleotide levels of K562 cell at 100 uM concentration; format: functional, Homo sapiens; how it was run: as §4
# [17] = tested on: Mus musculus; experiment: Compound was tested for ratio of survival time of treated to control mice x100 at 400 mg/kg dose; format: functional
# How it was run: (§5)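 Female BD2F1 mice (8 weeks old, 20–22 g), eight per group, injected ip with 10^5 L1210 leukemia cells on day 0. Starting 24 h later, drug dissolved in 0.9% NaCl given ip once daily for 9 consecutive days. % T/C = survival time of treated/control mice × 100. Body weight change tracked from start to end of treatment.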
# [18] = tested on: Mus musculus; experiment: Average weight change of mice from onset to termination of drug treatment at 400 mg/kg dose; early death due to toxicity; format: functional, organism-based; design: dose 400 mg/kg
# How it was run: (§6)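 Female BD2F1 mice (8 weeks, 20–22 g), eight per group, injected ip with 10^5 L1210 cells on day 0. From 24 h later, drug in 0.9% NaCl was given ip once daily for 9 days. Body weight change was averaged from onset to termination of treatment. Early deaths from toxicity were recorded.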
# [19] = tested on: Lewis lung carcinoma cell line; experiment: Inhibitory concentration against LLC Lewis lung carcinoma; format: functional, cell-based; conditions: Mus musculus
# How it was run: (§7)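 Cells in log phase plated with a range of drug concentrations (B16 5×10^3 cells/well; P388, L1210, LLC 10^4 cells/well; HL-60, K562, LoVo 2.5×10^5 cells/well). Growth read by modified MTT after 72 h drug contact at 37 °C. IC50 taken as the concentration reducing optical absorption by 50%, from Chou regression analysis. Maximum concentration tested 200 μM.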
# [20] = tested on: K562; experiment: Compound was tested for its effect on GTP ribonucleotide levels of K562 cell at 10 uM concentration; format: functional, Homo sapiens; how it was run: as §4
# [21] = tested on: K562; experiment: Compound was tested for its effect on NAD ribonucleotide levels of K562 cell at 50 uM concentration; format: functional, Homo sapiens; how it was run: as §4
# [22] = tested on: K562; experiment: Compound was tested for its effect on AMP ribonucleotide levels of K562 cell at 100 uM concentration; format: functional, Homo sapiens; how it was run: as §4
# [23] = tested on: K562; experiment: Compound was tested for its effect on IMPDH activity against K562 cells at 10 uM concentration; format: functional, Homo sapiens; how it was run: as §1
# [24] = tested on: Mus musculus; experiment: Average weight change of mice from onset to termination of drug treatment at 6.2 mg/kg dose; format: functional; how it was run: as §6
# [25] = tested on: K562; experiment: Compound was tested for its effect on IMP ribonucleotide levels of K562 cell at 100 uM concentration; format: functional, Homo sapiens; how it was run: as §4
# [26] = tested on: K562; experiment: Compound was tested for its effect on UDP ribonucleotide levels of K562 cell at 10 uM concentration; format: functional, Homo sapiens; how it was run: as §4
# [27] = tested on: K562; experiment: Compound was tested for its effect on UMP ribonucleotide levels of K562 cell at 50 uM concentration; format: functional, Homo sapiens; how it was run: as §4
# [28] = tested on: K562; experiment: Compound was tested for its effect on CDP ribonucleotide levels of K562 cell at 100 uM concentration; format: functional, Homo sapiens; how it was run: as §4
# [29] = tested on: K562; experiment: Compound was tested for its effect on UDP ribonucleotide levels of K562 cell at 100 uM concentration; format: functional, Homo sapiens; how it was run: as §4
# [30] = tested on: K562; experiment: Compound was tested for its effect on AMP ribonucleotide levels of K562 cell at 10 uM concentration; format: functional, Homo sapiens; how it was run: as §4
# [31] = tested on: K562; experiment: Compound was tested for its effect on ATP ribonucleotide levels of K562 cell at 50 uM concentration; format: functional, Homo sapiens; how it was run: as §4
# [32] = tested on: HL-60; experiment: Inhibitory concentration against HL-60 human promyelocytic leukemia; format: functional, cell-based; how it was run: as §7
# [33] = tested on: Mus musculus; experiment: Compound was tested for ratio of survival time of treated to control mice x100 at 25 mg/kg dose; format: functional; how it was run: as §5
# [34] = tested on: K562; experiment: Compound was tested for its effect on GDP ribonucleotide levels of K562 cell at 50 uM concentration; format: functional, Homo sapiens; how it was run: as §4
smiles,measurement,setting,value
NC(=O)c1csc([C@@H]2O[C@H](CO)[C@@H](O)[C@H]2O)c1,Activity,[1],1.85
same,Ratio,[2],>10
same,Control,[3],37%
same,Formation,[4],886 pmol/10^9 cells
same,Control,[5],594%
same,Control,[6],63%
same,Control,[7],314%
same,Control,[8],32%
same,Formation,[9],505 pmol/10^9 cells
same,Control,[10],98%
same,Control,[11],80%
same,Control,[12],122%
same,IC90,[13],>128 µM
same,Control,[14],87%
same,Control,[15],81%
same,Control,[16],58%
same,T/C,[17],<100%
same,Change,[18],Toxic
same,IC50,[19],11.2 µM
same,Control,[20],71%
same,Control,[21],66%
same,Control,[22],131%
same,Activity,[23],2.8
same,Change,[24],8.5%
same,Control,[25],689%
same,Control,[26],134%
same,Control,[27],115%
same,Control,[28],99%
same,Control,[29],131%
same,Control,[30],156%
same,Control,[31],88%
same,IC50,[32],13.9 µM
same,T/C,[33],168%
same,Control,[34],79%
